# KCNK3 block: human KCNK3 channel inhibitors, primary screen, CHO cells, FluxOR thallium flux, B-score; Potassium channel subfamily K member 3 (Homo sapiens), O14649; FluxOR fluorescence; stronger effect = lower value; B-score at 10 µM; hit rate 0.84% among 340,000; AID 602410, 2012;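 active = B-score under library mean minus 4 SD, starting fluorescence ratio at most library mean plus 5 SD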;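 note: more negative B-score means stronger inhibition of thallium flux through KCNK3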
# Kir21 inh: inhibitors of mouse Kir2.1 inward-rectifier potassium channel. HEK293-Kir2.1, FluxOR thallium flux fluorescence; stronger effect = lower value. Inward rectifier potassium channel 2 (Mus musculus), P35561. hit rate 0.85% among 310,000. B-score at 10 µM. AID 1672, 2009;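 active = fluorescence ratio B-score at or below minus 3 SD of library scores, with starting-brightness B-score within 2 SD, cut at about -4.2 in these data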;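 note: channel flux triggered by added potassium and thallium sulfate stimulus; B-score of peak minus minimum fluorescence over baseline after thallium stimulus; more negative B-score means stronger Kir2.1 block with less thallium influx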
# KCNK9 block: KCNK9 potassium channel inhibitors, primary screen, HEK293 cells, thallium flux; FluxOR thallium flux fluorescence; stronger effect = lower value; hit rate 1.2% among 310,000; B-score at 10 µM;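 active = ratio B-score over 3 SD below the library mean, with starting fluorescence within 5 SD of its mean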;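 note: negative B-score means less thallium flux so channel inhibition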
# KCNQ1 act: potentiators or activators of KCNQ1 channel, primary screen, cell-based, thallium flux, high-throughput; Potassium voltage-gated channel subfamily KQT member 1 (Homo sapiens), P51787; CHO-K1 KCNQ1, thallium flux FluxOR fluorescence; stronger effect = higher value; B-score at 10 µM; hit rate 0.35% among 310,000; AID 2648, 2010;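 active = fluorescence ratio B-score, a plate-corrected score, at least three library SD, with initial intensity B-score within 5 SD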
#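 assay system = CHO-K1 cells stably expressing KCNQ1 | medium = assay buffer, equal DMSO in all wells | timing = 37 °C overnight plating, 90-min dark dye load, 20-min compound pretreatment | measured by = kinetic FluxOR thallium fluorescence, 10-s 1-Hz baseline, 110-s post-stimulus read | measure = fluorescence change relative to baseline, converted to B score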
# hERG protect: hERG rescue from dofetilide block, primary screen, cell-based, CHO-hERG, FluxOR thallium flux, dofetilide IC70; AID 1511, 2009; dofetilide IC70 present; hit rate 0.51% among 310,000; activation (rescue from dofetilide block), less the hit threshold, % at 10 µM; Voltage-gated inwardly rectifying potassium channel KCNH2 (Homo sapiens), Q12809;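 active = activation above the mean of controls blocked by dofetilide plus 5 SD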;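 note: thallium influx through hERG after potassium depolarization seen as dye fluorescence rise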
# KCNQ1 inh: inhibitors of human KCNQ1 channel, primary screen, cell-based, thallium flux, high-throughput. Potassium voltage-gated channel subfamily KQT member 1 (Homo sapiens), P51787. CHO-K1 KCNQ1, FluxOR thallium flux fluorescence; stronger effect = higher value. B-score at 10 µM. hit rate 1.3% among 310,000. AID 2642, 2010;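 active = compounds whose thallium flux B-score, printed positive for inhibition, exceeds three library SD while starting fluorescence stays within three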;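 note: channel opened by potassium depolarization with thallium stimulus after 20 min compound exposure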
# KCNK9 block conf: KCNK9 potassium channel inhibitors, confirmation, HEK293 cells, thallium flux, duplicate; AID 492992, 2010; FluxOR thallium flux fluorescence; shares compounds with KCNK9 block; inhibition, % at 10 µM; hit rate 43% among 4,900;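 active = thallium signal inhibited by more than 5 SD of the compound-free buffer control wells, on both duplicate plates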
# Kir21 sel: mouse Kir2.1 channel inhibition, confirmation, selectivity assay for KCNK9 modulator project, cell-based, HEK293, thallium flux; shares compounds with KCNK9 block; Kir2.1 cells, FluxOR thallium flux fluorescence; inhibition, % at 10 µM; hit rate 4% among 4,900; AID 492993, 2010;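 active = thallium signal drop more than 5 SD beyond the mean of the no-compound control wells, seen in both duplicate plates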;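 note: signal is fluorescence rise after thallium addition divided by baseline fluorescence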
# HEK293 Tl ctr: thallium flux in non-induced HEK293 cells, confirmation, counter-screen for KCNK9 inhibitor project, cell-based, second counter screen, non-induced KCNK9-HEK293 | shares compounds with KCNK9 block | FluxOR thallium flux | inhibition, % at 10 µM | hit rate 40% among 4,900 | AID 492997, 2010;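 active = thallium signal drop beyond 5 SD of the untreated control mean, on both duplicate plates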
# Hits are given with their value; - = inactive; . = no result shown. The list is not random: actives were taken first. Their share in the collection is about 3.7%.
SMILES,KCNK3 block,Kir21 inh,KCNK9 block,KCNQ1 act,hERG protect,KCNQ1 inh,KCNK9 block conf,Kir21 sel,HEK293 Tl ctr
CCCc1cc(=O)oc2cc(OC(=O)CN3C(=O)NC4(CCCC4)C3=O)ccc12,-,-,-,-,-,-,.,.,.
COC(=O)C1=C(C(=O)OC)[C@@H]2N(Cc3ccccc3)c3ccccc3[C@@]23C[C@@H](C(=O)OC)N=C3N1,-,-,-,-,-,-,.,.,.
CC1(c2nnc(-c3ccc(F)cc3)o2)CC(c2c(Cl)cccc2Cl)=NO1 (stereo unspecified),-,-,-,-,-,-,.,.,.
COc1ccc2oc(C(=O)NCCN3CCOCC3)c(C)c2c1OC,-,-,-,-,-,-,.,.,.
CCN(CC)S(=O)(=O)c1ccc(C(O)=C(C#N)c2nc3ccccc3n2C)cc1,-,.,.,.,.,.,.,.,.
O=C(O)C1(O)C[C@@H](O)C(O)[C@H](O)C1 (stereo partly specified),-,.,.,.,.,.,.,.,.
NC(=O)c1sc(-c2ccsc2)cc1NS(=O)(=O)c1ccc(C(F)(F)F)cc1,-,-,-,-,-,-,-,-,-
N#CC1=C2N=C(N)c3ccccc3N2C2=C(C(=O)CCC2)C1c1ccccc1F (stereo unspecified),-,-,-,-,-,-,.,.,.
O=C(COC(=O)c1ccc(O)cc1)c1ccc(S(=O)(=O)N2CCCCC2)cc1,-,.,.,.,.,.,.,.,.
COc1cccc(NC(=O)CSc2nnnn2C2CCCCC2)c1,-,-,-,-,-,-,.,.,.
Cc1ccccc1C(=O)NC(=S)N(C)C1CCCCC1,-,-,-,-,-,-,.,.,.
Cc1ccc(S(=O)(=O)N2CCC3(CC2)OCCO3)s1,-,-,-,-,-,-,.,.,.
CCOC(=O)c1c(NC(=O)CSc2c[nH]c3ccccc23)sc2c1CCCC2,-,-,-,-,-,-,-,-,-
O=C(c1ccccc1)c1ccc(OCCOCCN2CCN(Cc3ccccc3)CC2)cc1,-,-,-,-,-,-,-,-,-
O=C(CSc1n[nH]c(-c2ccccc2)n1)NCc1cccc(C(=O)O)c1,-,-,-,-,-,-,.,.,.
Cc1ccc(Nc2nc(Cl)nc(NC(C)(C)C)n2)cc1,-,-,-,-,-,-,.,.,.
Cc1ccc(NC(=O)CSCC(=O)Nc2cc(C(F)(F)F)ccc2N2CCOCC2)cc1,-,-,-,-,-,-,.,.,.
O=C1C(Cl)=C(NC2CCCCC2)C(=O)N1Cc1ccccc1,-,-,-,-,-,-,-,-,-
CCN(CC)S(=O)(=O)c1cccc(-c2nnc(SCCOc3ccccc3C)o2)c1,-,-,-,-,-,-,-,-,-
C=CCn1c(SCc2ccccc2Cl)nnc1-c1sc2nc(C)cc(C)c2c1N,-,-,-,-,-,-,.,.,.
NC(=O)c1nn(CC(=O)Nc2cccc(S(=O)(=O)N3CCCC3)c2)c(=O)c2ccccc12,-,.,.,.,.,.,.,.,.
O=C(Cc1c(Cl)cccc1Cl)OCC(=O)N1CCc2ccccc2C1,-,-,-,-,-,-,-,-,-
CN(C)CCNC(=O)c1c(CSc2ccc(Cl)cc2)noc1C(=O)NCc1ccccc1,-,-,-,-,-,-,.,.,.
Cc1ccc(C(=O)OCC(=O)N2C(C)CCCC2C)cc1S(=O)(=O)N1CCCCC1 (stereo unspecified),-,-,-,-,-,-,.,.,.
CCCCNC(=O)c1c(CSc2ccccc2)noc1C(=O)NCc1ccccc1,-,-,-,-,-,-,-,-,-
SMILES,KCNK3 block,Kir21 inh,KCNK9 block,KCNQ1 act,hERG protect,KCNQ1 inh,KCNK9 block conf,Kir21 sel,HEK293 Tl ctr
Clc1ccc(C2[C@H]3CN(Cc4ccc(-c5ccccc5)cc4)[C@H](c4ccccc4)C34CC2(c2ccccc2)C4)cn1 (stereo partly specified),.,-,-,-,-,-,.,.,.
Cc1ccc(C)c2c1cc(C)c1nnc(SCC(=O)Nc3nc4c(s3)CCCC4)n12,-,-,-,-,-,-,.,.,.
Cc1cc(Cl)ccc1C(=O)C1CCCN(C(=O)c2cnsn2)C1 (stereo unspecified),-,-,-,-,-,-,-,-,-
CC(C)Cn1c(=O)c(C(=O)Nc2cnccn2)c(O)c2ccccc21,-,-,-,-,-,-,.,.,.
CCC1=C(OC(=O)N(CC)CC)N2C(=O)OC(=NCc3ccccc3)[C@]2(C)[C@H]2C1=CC[C@H]1C(=O)N(CC(=O)OC)C(=O)[C@H]12,-,-,-,-,-,-,.,.,.
CC1CCCCC1NC(=O)CN1C(=O)c2ccccc2S1(=O)=O (stereo unspecified),-,-,-,-,-,-,.,.,.
CC1CCCC(NC(=O)COC(=O)[C@@H](NC(=O)c2ccccc2Cl)C(C)C)C1C (stereo partly specified),-,.,.,.,.,.,.,.,.
COc1ccc(OC)c(C(C[N+](=O)[O-])c2c(C)cc3ccccn23)c1 (stereo unspecified),-,-,-17,-,-,-,58%,-,28%
O=C(COC(=O)CCNS(=O)(=O)c1cccc(C(F)(F)F)c1)NC(=O)NC1CCCCC1,-,-,-15,-,-,-,61%,-,31%
Clc1ccc(COn2c(-c3ccc(Cl)cc3)nc3ccccc32)cc1,-11,-,-16,-,-,-,80%,-,36%
COc1ccc(CCNC(=O)c2cc(-c3ccccc3)c(N3CCOCC3)s2)c(OC)c1OC,-,-,-,-,-,-,-,-,-
S=C(NCCSCc1ccc(Cl)cc1)Nc1ccccc1,-,-,-,-,-,-,.,.,.
CCCCOC(=O)Nc1cc(C)c(Cl)cc1OC,-,-,-,-,-,-,.,.,.
CC1CC(C)CN(S(=O)(=O)c2ccc(NC(=O)C3COc4ccccc4O3)cc2)C1 (stereo unspecified),-,-,-,-,-,-,-,-,-
